Activity calls are given as the source filed them. The calls are words filed in the database; no cut-off is given here.
Experiments:
[1] = Growth inhibition of Chinese hamster RT16 cells after 96 hrs by CellTiter-blue assay in presence of folic acid; format: functional, cell-based; details: Cricetulus griseus, RT16, 96 h
In short: (§1)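 RT16 cells were first kept 3 days in folate-free RPMI. Cells were exposed to a drug concentration range with or without 200 nM folic acid to block FR uptake. After 96 h, CellTiter-blue fluorescence was read.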

[2] = Growth inhibition of Chinese hamster R2(VC) cells after 96 hrs by CellTiter-blue assay; details: Cricetulus griseus
[3] = Growth inhibition of Chinese hamster PC43-10 cells after 96 hrs by CellTiter-blue assay; format: functional, cell-based; details: Cricetulus griseus, PC43-10, 96 h
[4] = Growth inhibition of Chinese hamster MTXRII-OuaR2-4 cells after 96 hrs by CellTiter-blue assay; details: Cricetulus griseus
R2 = assay: Growth inhibition of Chinese hamster R2 cells expressing human PCFT4 after 96 hrs by CellTiter-blue assay; format: functional, cell-based, Cricetulus griseus; details: R2, 96 h
[5] = Growth inhibition of Chinese hamster RT16 cells after 96 hrs by CellTiter-blue assay; format: functional, cell-based; details: Cricetulus griseus, RT16, 96 h; in short: as §1
KB [6] = assay: Growth inhibition of human KB cells expressing human RFC/FRalpha/PCFT after 96 hrs by CellTiter-blue assay in presence of folic acid; format: functional, cell-based
KB [7] = assay: Growth inhibition of human KB cells expressing human RFC/FRalpha/PCFT after 96 hrs by CellTiter-blue assay; format: functional, cell-based
[8] = Growth inhibition of Chinese hamster D4 cells after 96 hrs by CellTiter-blue assay; format: functional, cell-based; details: Cricetulus griseus, D4, 96 h
[9] = target: T1, Dihydrofolate reductase (Homo sapiens) (UniProt P00374); assay: Inhibition of recombinant DHFR (unknown origin)
T1 sequence (whole entry): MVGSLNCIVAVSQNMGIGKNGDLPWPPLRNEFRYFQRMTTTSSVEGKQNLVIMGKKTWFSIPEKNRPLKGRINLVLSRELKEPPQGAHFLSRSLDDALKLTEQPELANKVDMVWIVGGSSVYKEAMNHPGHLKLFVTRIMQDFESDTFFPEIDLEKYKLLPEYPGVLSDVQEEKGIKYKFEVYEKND

[10] = target: Folate receptor alpha (Homo sapiens) (UniProt P15328); assay: Displacement of [3H]-folic acid from human folate receptor-alpha expressed in Chinese hamster RT16 cells after 15 mins; format: cell-based
Sequence of Folate receptor alpha (Homo sapiens) (P15328 25-234 limits assumed): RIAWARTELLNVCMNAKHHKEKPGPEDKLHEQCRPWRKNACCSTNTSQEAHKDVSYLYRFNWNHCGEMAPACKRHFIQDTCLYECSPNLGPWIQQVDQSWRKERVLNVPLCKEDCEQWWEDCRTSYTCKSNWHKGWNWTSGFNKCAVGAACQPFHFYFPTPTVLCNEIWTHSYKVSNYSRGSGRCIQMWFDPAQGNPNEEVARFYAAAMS
In short: (§2)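 Cells (~1.6x10^6) rinsed with DPBS, then acidic buffer (10 mM sodium acetate, 150 mM NaCl, pH 3.5) to strip bound folate. Washed with ice-cold HEPES-buffered saline, pH 7.4. Incubated 15 min at 0°C with [3H]folic acid (50 nM, 0.5 Ci/mmol) plus a range of unlabeled ligand concentrations. Bound label normalized to protein (pmol/mg). […] Triplicate.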

[11] = Growth inhibition of Chinese hamster D4 cells after 96 hrs by CellTiter-blue assay in presence of folic acid; format: functional, cell-based; details: Cricetulus griseus, D4, 96 h
[12] = target: T2, Trifunctional purine biosynthetic protein adenosine-3 (Homo sapiens, UniProt P22102); assay: In situ inhibition of GRAFTase in human KB cells assessed as incorporation of [14C]-glycine into [14C]-formyl GAR preincubated for 30 mins followed by [14C]-glycine addition measured after 15 hrs
T2 sequence (P22102 whole entry): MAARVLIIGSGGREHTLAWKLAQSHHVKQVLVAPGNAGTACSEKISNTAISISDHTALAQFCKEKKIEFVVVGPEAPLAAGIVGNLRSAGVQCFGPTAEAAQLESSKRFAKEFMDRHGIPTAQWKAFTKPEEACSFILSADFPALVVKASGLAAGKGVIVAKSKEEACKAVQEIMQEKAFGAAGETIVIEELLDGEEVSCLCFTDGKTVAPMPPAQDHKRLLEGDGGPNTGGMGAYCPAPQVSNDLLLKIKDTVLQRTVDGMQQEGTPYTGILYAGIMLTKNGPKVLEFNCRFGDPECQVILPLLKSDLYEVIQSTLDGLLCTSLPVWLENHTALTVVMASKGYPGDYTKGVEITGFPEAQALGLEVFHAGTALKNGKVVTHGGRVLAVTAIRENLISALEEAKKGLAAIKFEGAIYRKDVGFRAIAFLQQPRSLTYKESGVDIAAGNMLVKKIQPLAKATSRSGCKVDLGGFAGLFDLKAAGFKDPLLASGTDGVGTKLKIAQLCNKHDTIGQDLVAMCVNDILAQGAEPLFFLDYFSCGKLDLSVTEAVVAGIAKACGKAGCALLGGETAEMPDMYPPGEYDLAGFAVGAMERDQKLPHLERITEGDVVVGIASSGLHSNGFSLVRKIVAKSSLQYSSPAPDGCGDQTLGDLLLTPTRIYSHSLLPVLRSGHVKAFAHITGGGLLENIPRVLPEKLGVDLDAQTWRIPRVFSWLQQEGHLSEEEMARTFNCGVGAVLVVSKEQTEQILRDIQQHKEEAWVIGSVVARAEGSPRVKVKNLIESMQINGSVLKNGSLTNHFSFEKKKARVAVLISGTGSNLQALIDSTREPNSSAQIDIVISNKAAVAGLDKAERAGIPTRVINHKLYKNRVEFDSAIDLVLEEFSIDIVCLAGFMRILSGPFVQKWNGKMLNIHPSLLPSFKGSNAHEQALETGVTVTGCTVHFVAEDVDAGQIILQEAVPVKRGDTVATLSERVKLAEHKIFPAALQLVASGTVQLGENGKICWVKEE

[13] = target: Thymidylate synthase (Homo sapiens) (UniProt P04818); assay: Inhibition of recombinant TS (unknown origin)
Sequence of Thymidylate synthase (Homo sapiens) (P04818 2-313 limits assumed): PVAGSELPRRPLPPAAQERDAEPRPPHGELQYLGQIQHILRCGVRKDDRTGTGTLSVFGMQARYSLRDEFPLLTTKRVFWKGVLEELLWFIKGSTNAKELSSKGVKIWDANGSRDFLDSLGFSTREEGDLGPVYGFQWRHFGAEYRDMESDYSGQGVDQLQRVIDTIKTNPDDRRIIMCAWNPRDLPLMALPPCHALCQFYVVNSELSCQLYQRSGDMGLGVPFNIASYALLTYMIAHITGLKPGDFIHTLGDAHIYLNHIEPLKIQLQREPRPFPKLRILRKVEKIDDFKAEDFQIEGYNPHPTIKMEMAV

KB [14] = assay: Growth inhibition of human KB cells by CellTiter Blue fluorescence dye-based assay in presence of thymidine; format: functional, cell-based
In short: (§3)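 KB cells in complete folate-free RPMI 1640 with 2 nM leucovorin were exposed to a drug concentration range. Co-additions were adenosine (60 μM), thymidine (10 μM), both together, or AICA (320 μM). Cell density was read by CellTiter Blue fluorescence and normalized to drug-free cells. Data are representative of triplicate experiments.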

KB [15] = assay: Growth inhibition of human KB cells by CellTiter Blue fluorescence dye-based assay in presence of adenosine and AICA; format: functional, cell-based; in short: as §3
[16] = target: Folate receptor beta (Homo sapiens) (UniProt P14207); assay: Displacement of [3H]-folic acid from human folate receptor-beta expressed in Chinese hamster D4 cells after 15 mins; format: cell-based; in short: as §2
Sequence of Folate receptor beta (Homo sapiens) (P14207 17-230 limits assumed): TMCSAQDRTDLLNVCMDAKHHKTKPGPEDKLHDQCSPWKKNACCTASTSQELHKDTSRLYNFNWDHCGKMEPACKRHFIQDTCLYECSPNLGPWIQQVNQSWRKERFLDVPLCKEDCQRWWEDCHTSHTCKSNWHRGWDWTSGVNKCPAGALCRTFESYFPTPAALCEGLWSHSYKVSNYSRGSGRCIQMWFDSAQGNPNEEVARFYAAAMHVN

IC50 (KB [6]) [µM]	IC50 (KB [7]) [µM]	inhibition [10]	inhibition [16]	Structure (SMILES)	IC50 [1] [µM]	IC50 [2] [µM]	IC50 [3] [µM]	IC50 [4] [µM]	IC50 (R2) [µM]	IC50 [5] [µM]	IC50 [8] [µM]	inhibition [9]	IC50 [11] [µM]	IC50 [12] [µM]	inhibition [13]	growth inhibition (GI) (KB [14])	growth inhibition (GI) (KB [15])
0.00194	0.00047			C#CCC(Cc1cnc2nc(N)nc(N)c2n1)c1ccc(C(=O)N[C@@H](CCC(=O)O)C(=O)O)cc1 (mixture of isomers) [PRALATREXATE]	> 1	> 1	0.00069	0.819	0.057	0.168							
				Nc1nc2[nH]c(CCCCc3ccc(C(=O)N[C@@H](CCC(=O)O)C(=O)O)cc3)cc2c(=O)[nH]1		> 1											
> 1	> 1			Nc1nc2[nH]c(CCCCCCCC(=O)O)cc2c(=O)[nH]1	> 1	> 1	> 1	> 1	> 1	> 1	> 1		> 1				
				CN(Cc1cnc2nc(N)nc(N)c2n1)c1ccc(C(=O)N[C@@H](CCC(=O)O)C(=O)O)cc1 [METHOTREXATE]		> 1											
> 10	0.2	Active	Active	Nc1nc2[nH]c(CCCCCC(=O)N[C@@H](CCC(=O)O)C(=O)O)cc2c(=O)[nH]1	> 1	> 1	> 1	> 1	> 1	> 1	0.214		> 1				
> 1	> 1			Nc1nc2[nH]c(CCCCCCC(=O)O)cc2c(=O)[nH]1	> 1	> 1	> 1	> 1	> 1	> 1	> 1		> 1				
> 1	> 1	Active	inactive	Nc1nc2[nH]c(CCCCCCCCC(=O)O)cc2c(=O)[nH]1	> 0.1	> 1	> 1	> 1	> 1	> 10	> 1		> 1				
				Nc1nc2[nH]c(CCCc3ccc(C(=O)N[C@@H](CCC(=O)O)C(=O)O)cc3)cc2c(=O)[nH]1		> 1											
				Cc1nc(=O)c2cc(CN(C)c3ccc(C(=O)N[C@@H](CCC(=O)O)C(=O)O)s3)ccc2[nH]1 [RALTITREXED]		> 1											
		Active	Active	Nc1nc(=O)c2nc(CNc3ccc(C(=O)N[C@@H](CCC(=O)O)C(=O)O)cc3)cnc2[nH]1													
> 1	0.00148	Active	Active	Nc1nc2[nH]c(CCCCCCCCC(=O)N[C@@H](CCC(=O)O)C(=O)O)cc2c(=O)[nH]1	> 10	> 1	> 1	> 1	> 1	0.0123	0.00399	inactive	> 1	0.00962	inactive	Active	inactive
				Nc1nc2[nH]c(CCCCCc3ccc(C(=O)N[C@@H](CCC(=O)O)C(=O)O)cc3)cc2c(=O)[nH]1		> 1			> 1								
> 1	> 1			Nc1nc2[nH]c(CCCCCC(=O)O)cc2c(=O)[nH]1	> 1	> 1	> 1	> 1	> 1	> 1	> 1		> 1				
				Nc1nc2[nH]c(CCCCCCc3ccc(C(=O)N[C@@H](CCC(=O)O)C(=O)O)cc3)cc2c(=O)[nH]1		> 1			> 1								
				Nc1nc2c(c(=O)[nH]1)C[C@@H](CCc1ccc(C(=O)N[C@@H](CCC(=O)O)C(=O)O)cc1)CN2 [LOMETREXOL]		> 1											

Structure (SMILES)	IC50 (KB [6]) [µM]	IC50 (KB [7]) [µM]	inhibition [10]	inhibition [16]	IC50 [1] [µM]	IC50 [2] [µM]	IC50 [3] [µM]	IC50 [4] [µM]	IC50 (R2) [µM]	IC50 [5] [µM]	IC50 [8] [µM]	inhibition [9]	IC50 [11] [µM]	IC50 [12] [µM]	inhibition [13]	growth inhibition (GI) (KB [14])	growth inhibition (GI) (KB [15])
Nc1nc2[nH]c(CCCCCCC(=O)N[C@@H](CCC(=O)O)C(=O)O)cc2c(=O)[nH]1	> 1	0.0079	Active	Active	> 1	> 1	> 1	> 1	> 1	0.0471	0.0106	inactive	> 1	0.00289	inactive	Active	inactive
Nc1nc2[nH]c(CCCCCCCC(=O)N[C@@H](CCC(=O)O)C(=O)O)cc2c(=O)[nH]1	> 1	0.0011	Active	Active	> 1	> 1	> 1	> 1	> 1	0.00854	0.00087	inactive	> 1	0.00549	inactive	Active	inactive
